We go through three compounds from publication PMC6420784 (Clinical lung cancer, 2018).

Structures are written as SMILES. “And” between values parts separate entries of the source, which are not always exact repeats. Equal values may be shown once. Marks after values point to notes of the source that are not given here.

For data set [1], the system named is patients with KRAS-mutated metastatic NSCLC. The experiment in a line: Phase Ib safety: adverse events, dose-limiting toxicities, MTD. The class given is in vivo, human. Particulars: for patients with AEs leading to dose interruptions or dose modifications: all dose levels, of the named drug. The procedure, abridged: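 Two 3 + 3 escalations. First, JAK/TBK1 inhibitor 100–200 mg q.d. or b.i.d. with MEK1/2 inhibitor 1.0 mg q.d. (level −1: 100 mg with 0.5 mg). Then MEK inhibitor 1.5 and 2.0 mg q.d. at the other drug's MTD. DLTs scored over the first 28-day cycle. MTD was the level below that with ≥2 DLTs. AEs recorded from first dose to 30 days post-dose, coded by MedDRA 19.1 and graded by CTCAE 4.03.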

The test system of data set [2] is KRAS-mutated metastatic NSCLC. The experiment in a line: Phase Ib efficacy: tumor response per RECIST, PFS, OS. The class given is in vivo, human. As to conditions: all 21 patients, n = 10. The method, boiled down:
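Open-label, nonrandomized phase Ib in platinum-treated, refractory KRAS-mutated metastatic NSCLC (ECOG 0–1, measurable disease). Patients dosed until progression, unacceptable toxicity, consent withdrawal or refusal. CT at baseline and every 8 weeks, scored by RECIST 1.1. DCR at week 8 (CR+PR+SD) and ORR (CR+PR) given per dose level with Clopper–Pearson 90% CIs. PFS and OS by Kaplan–Meier. All enrolled patients analysed.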

The nature of data set [3]: Plasma pharmacokinetics of momelotinib and M-21. Format: in vivo, human. Particulars: for Cmax and AUCtau with b.i.d. dosing: across 100 mg and 150 mg dose levels (dose levels 2B, 3, and I); for dose proportionality of Cmax and AUCtau: day 15 of cycle 1, between dose level 1 (100 mg q.d.) and dose level 2A (200 mg q.d.); for Cmax / Tmax / half-life: human, oral; for Cmax: mean (%CV); for Cmax / Tmax / half-life / AUCtau, mean (%CV): momelotinib in plasma; for Tmax: median (Q1, Q3); for half-life: t1/2, median (Q1, Q3).

Another data set has as its system myelofibrosis patients. Particulars: once daily (q.d.), previously established; cited from earlier work.
Data set [4] relates to previously treated KRAS-mutated advanced NSCLC. Particulars: single-agent trametinib 2.0 mg q.d., 10 of 86 patients; cited from earlier work.
[5] abbreviates: plasma, day 15 of cycle 1, M1: momelotinib 100 mg q.d. with trametinib 1.0 mg q.d.
The mark [6] stands for this setting: plasma, day 15 of cycle 1, M2A: momelotinib 200 mg q.d. with trametinib 1.0 mg q.d.
The mark [7] stands for this setting: plasma, day 15 of cycle 1, M2B: momelotinib 100 mg b.i.d. with trametinib 1.0 mg q.d.
The mark [8] stands for this setting: plasma, day 15 of cycle 1, M3: momelotinib 150 mg b.i.d. with trametinib 1.0 mg q.d.
Setting [9] is: plasma, day 15 of cycle 1, TI: momelotinib 150 mg b.i.d. with trametinib 1.5 mg q.d.

As to `N#CCNC(=O)c1ccc(-c2ccnc(Nc3ccc(N4CCOCC4)cc3)n2)cc1` [Momelotinib, momelotinib], in data set [1] (all 21 patients, n = 9), the “patients who discontinued because of AEs” value came to 42.9%. Besides, the “patients with AEs leading to dose interruptions or dose modifications” value in data set [1] turned out to be 47.6%. Besides, the “maximum tolerated dose (MTD) of momelotinib” value in data set [1] (b.i.d., in combination with trametinib 1.0 mg q.d. (dose level M3)) was found to be 150 mg. Also, the “patients who discontinued because of PD” value in data set [2] amounted to 47.6%. In addition, the “Cmax and AUCtau with b.i.d. dosing” value in data set [3] is “similar”. Also, the “dose proportionality of Cmax and AUCtau” value in data set [3] is recorded as “more than dose-proportional increases”. The “maximum momelotinib plasma concentrations” value in data set [3] (discussion summary) is “approximately 300 ng/mL”; in data set [3] (equal to approximately 300 ng/mL) it was 0.72 µmol/L. The Cmax in data set [3] (setting [5]) came out at 136 ng/mL; in data set [3] (setting [6]), 572 ng/mL; in data set [3] (setting [7]), 318 ng/mL; in data set [3] (setting [8]) it was 290 ng/mL; in data set [3] (setting [9]), 359 ng/mL. Further, the Tmax turned out to be 1.9 h in data set [3] (setting [5]), 2 h in data set [3] (setting [6]), 0.9 h in data set [3] (setting [7]) and 1.1 h in data set [3] (setting [8]). The half-life in data set [3] (setting [5]) is 6.9 h; in data set [3] (setting [6]), 8.7 h; in data set [3] (setting [7]) it was 8.3 h; in data set [3] (setting [8]), 6.1 h. Also, the “AUCtau, mean (%CV)” value in data set [3] (day 15 of cycle 1, M1: momelotinib 100 mg q.d. with trametinib 1.0 mg q.d.) was 774.3 (47.1) ng/mL/h; in data set [3] (day 15 of cycle 1, M2A: momelotinib 200 mg q.d. with trametinib 1.0 mg q.d.), 3901.9 (48.2) ng/mL/h; in data set [3] (day 15 of cycle 1, M2B: momelotinib 100 mg b.i.d. with trametinib 1.0 mg q.d.) it was 2568.3 (53.0) ng/mL/h; in data set [3] (day 15 of cycle 1, M3: momelotinib 150 mg b.i.d. with trametinib 1.0 mg q.d.), 2214.1 (71.5) ng/mL/h; in data set [3] (day 15 of cycle 1, TI: momelotinib 150 mg b.i.d. with trametinib 1.5 mg q.d.), 1871.1 (8.2) ng/mL/h. Also, in the data set with myelofibrosis patients, the “MTD of momelotinib as a single agent” value is recorded as 200 mg.
For `N#CCNC(=O)c1ccc(-c2ccnc(Nc3ccc(N4CCOCC4=O)cc3)n2)cc1` [M-21], in data set [3], the “Cmax and AUCtau with b.i.d. dosing” value is listed as “similar”. Further, the “dose proportionality of Cmax and AUCtau” value in data set [3] was “more than dose-proportional increases”. Further, the “M-21/Momelotinib Ratio, AUCtau, mean (%CV)” value in data set [3] (setting [5]) is recorded as 2.6 (44.6); in data set [3] (setting [6]), 1.7 (52.8); in data set [3] (setting [8]), 1.3 (40.3); in data set [3] (setting [9]) it was 1.4 (20.6). Also, the “M-21/Momelotinib Ratio, Cmax, mean (%CV)” value is on record as 2.2 (52.0) in data set [3] (setting [5]); 1.2 (47.2) in data set [3] (setting [6]); 1.7 (38.3) in data set [3] (setting [7]); 1.3 (25.8) in data set [3] (setting [8]); 1.1 (13.7) in data set [3] (setting [9]). The “M-21/Momelotinib Ratio, AUCtau, mean” value in data set [3] (plasma, day 15 of cycle 1, M2B: momelotinib 100 mg b.i.d. with trametinib 1.0 mg q.d., n = 1) is 2.7^c.
For `CC(=O)Nc1cccc(-n2c(=O)n(C3CC3)c(=O)c3c(Nc4ccc(I)cc4F)n(C)c(=O)c(C)c32)c1` [trametinib], the “patients with AEs leading to dose interruptions or dose modifications” value in data set [1] turned out to be 52.4%. In addition, the “maximum tolerated dose (MTD) of trametinib” value in data set [1] (q.d., in combination with momelotinib 150 mg b.i.d. (dose level M3)) is 1.0 mg and 1 mg. In data set [4], the PR is 11.6%.

Usually Cmax stands for the maximum level reached in the sampled fluid or tissue. By Tmax is commonly meant the time at which the peak concentration occurs. Broadly, the half-life is how long it takes for the measured level to halve. The low end stands for rapid decline, the high end for slow decline.
